Measurements collected from several papers.
Converted amounts (≈) assume the structure as drawn.
Organism: Klebsiella pneumoniae

Cc1ccc(C(C)C)cc1OCc1cn(-c2ccc(Cl)cc2)nn1 — IC50 (microbial growth, broth dilution; ATCC700603): 206 µg/mL (≈ 602 µM)
Cc1ccc(-c2nn(-c3ccccc3)cc2C=C(C#N)C2=NC(=O)CS2)cc1 — inhibition zone (microbial growth, well diffusion; 100000 µg/mL): 21 mm
Cc1c(CN(C)C(=O)/C=C/c2cnc3c(c2)CC(CCN)C(=O)N3)oc2ccccc12.Cl (stereo not shown) — MIC (microbial growth, broth dilution; BAA2470): 4 µg/mL
CCCCS(=O)(=O)Oc1cccc2cccnc12 — IC50 (microbial growth, broth dilution; ATCC700603): 171 µg/mL (≈ 645 µM)
CN[C@H](CC(C)C)C(=O)N[C@H]1C(=O)N[C@@H](CC(N)=O)C(=O)N[C@H]2C(=O)N[C@H]3C(=O)N[C@H](C(=O)N[C@H](C(=O)O)c4cc(O)cc(O)c4-c4cc3ccc4O)[C@H](O)c3ccc(c(Cl)c3)Oc3cc2cc(c3O[C@@H]2O[C@H](CO)[C@@H](O)[C@H](O)[C@H]2O[C@H]2C[C@](C)(N)[C@H](O)[C@H](C)O2)Oc2ccc(cc2Cl)[C@H]1O — MBC (microbial killing, broth dilution; ATCC43816): > 128 µM
O=C(O)c1cn(C2CC2)c2cc(N3CCNCC3)c(F)cc2c1=O — inhibition zone (microbial growth, disc diffusion; 100 µg/mL, 24 h): 17 mm
O=C(O)c1cn(C2CC2)c2cc(N3CCNCC3)c(F)cc2c1=O — MBC (microbial killing, broth dilution): 0.5 µg/mL
CCn1cc(C(=O)O)c(=O)c2cc(F)c(N3CCNCC3)cc21 — MBC (microbial killing, broth dilution; ATCC43816): 2 µM
CCOC(=O)C=c1[nH]c(=O)c(=Cc2cn(-c3ccccc3)nc2-c2ccccc2)s1 — inhibition zone (microbial growth, well diffusion; 100000 µg/mL): 14 mm
Cc1ccc(C(C)C)cc1OS(=O)(=O)c1cccs1 — IC50 (microbial growth, broth dilution; ATCC700603): 163 µg/mL (≈ 551 µM)
